“Also recorded” adds a separate entry of the source. Like-named read-outs stand apart in the source and are kept apart here. Each block holds one molecule with its values, some of them ahead of it. No end group written: not given here.
B1: Chica_(410–478) (domain or fragment, human, UniProt Q9H4H8 410-478, looked up)
chain: QTSITTACAGTQTAVITRIASSQTTIWSRSTTTQTDMDENILFPRGTQSTEGSPVSKMSVSRSSSLKSS
B2: LC8 (natural protein)
chain: MSDRKAVIKNADMSEEMQQDAVDCATQALEKYNIEKDIAAYIKKEFDKKYNPTWHCIVGRNFGSYVTHETRHFIYFYLGQVAILLFKSG

Columns and labels:
LC8 [1] = target: T1, LC8 (Drosophila melanogaster, UniProt Q24117); details: read-out: binding affinity; Pak1; cited from earlier work
LC8 [2] = target: T1, LC8; assay: Isothermal titration calorimetry of LC8 binding to Chica motif peptides; details: for relative affinity, in words: comparison between Chica motif peptides; for fold weaker affinity than QT1p: relative to QT1p (Kd 0.4 μM)
How it was run: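 Synthetic peptides of Chica motifs, with added non-native N-terminal residues for solubility and A280 quantitation, at 280–300 μM final in 50 mM sodium phosphate, 50 mM NaCl, 0.5 mM sodium azide, pH 7.5. Titrated into 30–35 μM LC8 in the cell at 25 °C. Peak areas were fitted to a single-site model for N, Kd, ΔH and ΔS. Values are the average of three independent experiments.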

LC8 [3] = target: B2; assay: ITC
LC8 [4] = target: B2; assay: ITC; remark: listed apart in the source
Chica_(410–478) = target: B1; assay: ITC
LC8 [5] = target: T1, LC8; details: of 17 motifs; cited from earlier work

Molecule: Pak1: LC8 recognition motif of Pak1 (TPTRDVATSP)
Kd (LC8 [1]): 42.7 µM

Molecule: SYSVSEVGTQTSI [QT2p]
relative affinity, in words (LC8 [2]; ITC, listed as QT2): bind LC8 with a similar affinity | fold weaker affinity than QT1p (LC8 [2]): over 10 fold

Molecule: SYTTACAGTQTAV [QT3p]
binding to LC8, in words (LC8 [2]; ITC, 25 °C, pH 7.5): too weak to be measured accurately by ITC; also recorded: immeasurably weak

relative affinity, in words (LC8 [2]; ITC): bind LC8 with a similar affinity
Molecule: SYWSRSTTTQTDM [QT4p]
fold weaker affinity than QT1p (LC8 [2]): over 10 fold

Molecule: B1
Kd (LC8 [3]): 400 ± 100 nM

dH (LC8 [4]): -6.8 ± 0.2 kcal/mol | stoichiometry N (LC8 [4]): 1
Molecule: SYRKAIDAATQTEE [QT1p]

Molecule: B2
dH (Chica_(410–478)): -7.6 ± 0.2 kcal/mol | stoichiometry N (Chica_(410–478)): 3

B3: ASCIZ: transcription factor ASCIZ with 17 motifs (protein, UniProt O43313 1-823, looked up)
ATM interactor: MAASEAAAAAGSAALAAGARAVPAATTGAAAAASGPWVPPGPRLRGSRPRPAGATQQPAVPAPPAGELIQPSVSELSRAVRTNILCTVRGCGKILPNSPALNMHLVKSHRLQDGIVNPTIRKDLKTGPKFYCCPIEGCPRGPERPFSQFSLVKQHFMKMHAEKKHKCSKCSNSYGTEWDLKRHAEDCGKTFRCTCGCPYASRTALQSHIYRTGHEIPAEHRDPPSKKRKMENCAQNQKLSNKTIESLNNQPIPRPDTQELEASEIKLEPSFEDSCGSNTDKQTLTTPPRYPQKLLLPKPKVALVKLPVMQFSVMPVFVPTADSSAQPVVLGVDQGSATGAVHLMPLSVGTLILGLDSEACSLKESLPLFKIANPIAGEPISTGVQVNFGKSPSNPLQELGNTCQKNSISSINVQTDLSYASQNFIPSAQWATADSSVSSCSQTDLSFDSQVSLPISVHTQTFLPSSKVTSSIAAQTDAFMDTCFQSGGVSRETQTSGIESPTDDHVQMDQAGMCGDIFESVHSSYNVATGNIISNSLVAETVTHSLLPQNEPKTLNQDIEKSAPIINFSAQNSMLPSQNMTDNQTQTIDLLSDLENILSSNLPAQTLDHRSLLSDTNPGPDTQLPSGPAQNPGIDFDIEEFFSASNIQTQTEESELSTMTTEPVLESLDIETQTDFLLADTSAQSYGCRGNSNFLGLEMFDTQTQTDLNFFLDSSPHLPLGSILKHSSFSVSTDSSDTETQTEGVSTAKNIPALESKVQLNSTETQTMSSGFETLGSLFFTSNETQTAMDDFLLADLAWNTMESQFSSVETQTSAEPHTVSNF
number of motifs that bind LC8 (LC8 [5]): 11

Kd (LC8 [4]): 6.3 ± 0.4 µM | dH (LC8 [4]): -8.5 ± 1.1 kcal/mol | stoichiometry N (LC8 [4]): 1
Molecule: SYSVSEVGTQTSI [QT2p]

Kd (LC8 [4]): 5.2 ± 0.1 µM | dH (LC8 [4]): -8.2 ± 0.1 kcal/mol | stoichiometry N (LC8 [4]): 1
Molecule: SYWSRSTTTQTDM [QT4p]

Source: article PMC6995037 (Biochemistry, 2015)
